Columns and labels:
[1] = species: Homo sapiens; experiment: Inhibition of heparin-induced alexa red-labelled tau K18PL mutant aggregation after 6 hrs by thioflavin-T fluorescence assay relative to control
Summary of the method: (§1)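 Heparin-induced fibrillization of tau K18 fragment (residues 244–369) carrying P301L, with tau at 20 μM in sodium acetate buffer. Fibril formation was read by thioflavin-T fluorescence. IC50 came from sigmoidal fitting of concentration-response data, each concentration in triplicate. Values are from a single fit, or the mean of 2 or more analyses where marked.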

[2] = species: Homo sapiens; experiment: Inhibition of heparin-induced tau K18PL mutant aggregation assessed as soluble tau fragment level at 50 uM after 5 days by SDS-PAGE analysis
Summary of the method: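 Secondary centrifugation assay. Heparin-induced K18 P301L tau fibrillization mixtures with compound at 50 μM were centrifuged. Soluble and insoluble fractions were analysed by SDS-PAGE to give the percentage of tau remaining soluble.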

[3] = Inhibition of heparin-induced alexa red-labelled tau K18PL mutant aggregation after 6 hrs by thioflavin-T fluorescence assay; parameters: species or system Homo sapiens; summary of the method: as §1
[4] = test system: Brain; experiment: (§2) Drug uptake in B6C3F1 mouse brain at 5 mg/kg, ip after 1 hr; format: ADME, organism-based; parameters: dose 5 mg/kg, route intraperitoneal; conditions: mouse, in vivo, 1 h, BLD = below limit of detection
Summary of the method: (§3)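 Single i.p. dose of 5 mg/kg, sacrifice 1 h later. Perfused brain hemispheres were homogenized in 10 mM ammonium acetate pH 5.7 (50% w/v). EDTA plasma was taken. Brain homogenate or plasma was extracted with acetonitrile and analysed by LC-MS/MS (MRM) against matrix standard curves. Brain-to-plasma ratio was taken from total levels.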

[5] = test system: Plasma; experiment: (§4) Drug uptake in B6C3F1 mouse plasma at 5 mg/kg, ip after 1 hr; format: ADME, organism-based; parameters: dose 5 mg/kg, route intraperitoneal; conditions: mouse, in vivo, 1 h, BLD = below limit of detection; summary of the method: as §3
[6] = as §2; format: ADME, organism-based; parameters: dose 5 mg/kg, route intraperitoneal; conditions: B6C3F1, mouse, brain, read-out: Drug uptake; summary of the method: as §3
[7] = as §4; format: ADME, organism-based; parameters: dose 5 mg/kg, route intraperitoneal; conditions: B6C3F1, mouse, plasma; summary of the method: as §3
[8] = test system: Brain; experiment: Fraction unbound in mouse brain homogenate at 1 uM after 5 hrs by equilibrium dialysis; format: ADME, tissue-based
Summary of the method: (§5)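 Rapid equilibrium dialysis. Compound at 1 μM in mouse plasma or brain homogenate, each diluted threefold with 100 mM sodium phosphate pH 7.4. Triplicate samples dialysed against the same buffer for 5 h at 37 °C with shaking. Both sides were matrix-matched, extracted with acetonitrile and run by LC-MS/MS. fu is buffer response over sample response; brain fu was corrected for tissue dilution.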

[9] = Ratio of fraction unbound in brain homogenate to plasma in mouse at 1 uM after 5 hrs by equilibrium dialysis; format: ADME, tissue-based; summary of the method: as §5
[10] = test system: Mus musculus; experiment: Ratio of drug level in brain to plasma in B6C3F1 mouse at 5 mg/kg, ip after 1 hr

Row | Compound | Imax [1] | inhibition [2] | IC50 [3] | Drug uptake [4] | Cp [5] | concentration at 1 h [6] | concentration at 1 h [7] | Fu [8] | Ratio [9] | BPR [10]
1 | CCOC(=O)c1nn(-c2ccc(O)cc2)c(=O)c2c(N)scc12 | 81% | 69% | 5 µM |  |  |  |  |  |  | 
2 | Cc1nn(C2CCCCC2)c(=O)c2c(N)scc12 | 65% | 86% | 31.6 µM |  |  |  |  |  |  | 
3 | Nc1scc2c(C(=O)NC3CC3)nn(-c3ccc(C(F)(F)F)cc3)c(=O)c12 | 64% | 83% | 6.3 µM |  |  |  |  |  |  | 
4 | Cc1n[nH]c(=O)c2c(N)scc12 | 87% | 81% | 8 µM | BLD | BLD |  |  |  |  | 
5 | CC(C)c1ccc(-n2nc(C(=O)NC3CC3)c3csc(N)c3c2=O)cc1 | 82% | 86% | 4 µM |  |  |  |  |  |  | 
6 | Cc1nn(C(C)C)c(=O)c2c(N)scc12 | 95% | 17% | 19.9 µM |  |  |  |  |  |  | 
7 | CC(C)NC(=O)c1nn(-c2ccc(F)cc2)c(=O)c2c(N)scc12 | 89% | 77% | 1.6 µM |  |  | 280 ng/g | 110 ng/mL | 2.9% | 1.3 | 2.68
8 | Cc1nn(Cc2ccccc2)c(=O)c2c(N)scc12 | 89% | 73% | 1.6 µM |  |  | 48 ng/g | 78 ng/mL | 5.1% | 0.77 | 0.6
9 | Nc1scc2c(C(=O)NCC(F)(F)F)nn(-c3ccc(F)cc3)c(=O)c12 | 83% | 75% | 8 µM |  |  | 637 ng/g | 401 ng/mL | 3.2% | 2.31 | 1.59
10 | CC(C)NC(=O)c1nn(-c2cccc(Cl)c2)c(=O)c2c(N)scc12 | 82% | 73% | 3.2 µM |  |  |  |  |  |  | 
11 | Cc1nn(-c2cccnc2)c(=O)c2c(N)scc12 | 74% | 84% | 4 µM |  |  |  |  |  |  | 
12 | Cc1nn(-c2ccccn2)c(=O)c2c(N)scc12 | 85% | 78% | 2 µM |  |  | 7.5 ng/g | 61 ng/mL |  |  | 0.116
13 | CC(C)NC(=O)c1nn(-c2ccc(O)cc2)c(=O)c2c(N)scc12 | 86% | 84% | 15.8 µM |  |  | 14.1 ng/g | 150 ng/mL |  |  | 0.098
14 | CCOC(=O)c1nn(-c2ccccc2Cl)c(=O)c2c(N)scc12 | 75% | 71% | 2 µM |  |  |  |  |  |  | 
15 | Cc1nn(CC(F)(F)F)c(=O)c2c(N)scc12 | 81% | 78% | 10 µM |  |  |  |  |  |  | 
16 | Nc1scc2c(C(=O)O)nn(-c3ccc(F)cc3)c(=O)c12 | 84% | 83% | 2 µM |  |  |  |  |  |  | 
17 | CCOC(=O)c1c(C(=O)c2ccccc2)csc1N | 29% | 6.5% |  |  |  |  |  |  |  | 
18 | Nc1scc2c(-c3ccccc3)nn(CC(F)(F)F)c(=O)c12 | 103% | 82% | 6.3 µM |  |  |  |  |  |  | 
19 | CCOC(=O)c1nn(-c2ccc(F)cc2)c(=O)c2c(N)scc12 | 77% | 63% | 1 µM |  |  |  |  |  |  | 
20 | CC(C)NC(=O)c1nn(-c2ccc(Cl)cc2)c(=O)c2c1CSC2=O | 96% | 85% | 10 µM |  |  | 16.3 ng/g | 4700 ng/mL |  |  | 0.0035
21 | CCOC(=O)c1nn(-c2cccc(Cl)c2)c(=O)c2c(N)scc12 | 82% | 73% | 3.2 µM |  |  |  |  |  |  | 

Results, then the compound that gave them:

Row | Imax [1] | inhibition [2] | IC50 [3] | Drug uptake [4] | Cp [5] | concentration at 1 h [6] | concentration at 1 h [7] | Fu [8] | Ratio [9] | BPR [10] | Compound
22 | 57% | 15% |  |  |  |  |  |  |  |  | CCOC(=O)c1nn(-c2ccc(Cl)cc2)c(=O)c2c1C(O)NC2=O (stereo not given)
23 | 88% | 83% | 19.9 µM |  |  |  |  |  |  |  | Nc1scc2c(C(=O)O)nn(-c3ccc(C(F)(F)F)cc3)c(=O)c12
24 | 84% | 70% | 4 µM |  |  |  |  |  |  |  | Nc1scc2c(C(=O)O)nn(-c3ccc(O)cc3)c(=O)c12
25 | 92% | 87% | 2.5 µM |  |  |  |  |  |  |  | O=C(O)c1nn(-c2ccc(F)cc2)c(=O)c2c1CSC2=O
26 | 4.4% | 21% |  |  |  |  |  |  |  |  | CCOC(=O)C1=NN(c2ccc(Cl)cc2)C(=O)C(C#N)C1C (stereo not given)
27 | 92% | 71% | 1.6 µM |  |  |  |  |  |  |  | Nc1scc2c(C(=O)O)nn(-c3ccc(OC(F)(F)F)cc3)c(=O)c12
28 | 88% | 65% | 2 µM |  |  |  |  |  |  |  | CCOC(=O)c1nn(-c2ccc(Cl)cc2)c(=O)c2c(N)sc(Cl)c12
29 | 92% | 73% | 1.6 µM |  |  |  |  |  |  |  | Nc1scc2c(C(=O)O)nn(-c3cccc(Cl)c3)c(=O)c12
30 | 82% | 76% | 2.5 µM | BLD |  |  | 10 ng/mL |  |  |  | Cc1nn(C)c(=O)c2c(N)scc12
31 | 85% | 70% | 2 µM |  |  |  |  |  |  |  | Cc1nn(-c2ccc(Cl)cc2)c(=O)c2c(N)scc12
32 | 92% | 62% | 4 µM |  |  |  |  |  |  |  | CCOC(=O)c1nn(-c2ccc(Cl)cc2)c(=O)c2c(N)sc(Br)c12
33 | 86% | 64% | 3.2 µM |  |  |  |  |  |  |  | Nc1scc2c(C(=O)O)nn(-c3ccccc3Cl)c(=O)c12
34 | 8% | 17% |  |  |  |  |  |  |  |  | CCOC(=O)c1nn(-c2ccc(C(C)C)cc2)c(=O)c2c(N)scc12
35 | 68% | 44% |  |  |  |  |  |  |  |  | Nc1scc2c(C(=O)NC3CC3)nn(-c3ccccc3Cl)c(=O)c12
36 | 39% | 51% |  |  |  |  |  |  |  |  | CCOC(=O)c1nn(-c2ccc(Cl)cc2)c(=O)c2c(NC)scc12
37 | 89% | 92% | 19.9 µM |  |  |  |  |  |  |  | CC(C)n1nc(-c2ccccc2)c2csc(N)c2c1=O
38 | 41% | 29% |  |  |  |  |  |  |  |  | CCOC(=O)c1nn(-c2ccc(OC(F)(F)F)cc2)c(=O)c2c(N)scc12
39 | 48% | 27% |  |  |  |  |  |  |  |  | CCOC(=O)c1nn(-c2ccc(C(F)(F)F)cc2)c(=O)c2c(N)scc12
40 | 67% | 42% | 15.8 µM |  |  |  |  |  |  |  | CC(C)NC(=O)c1nn(-c2ccc(OC(F)(F)F)cc2)c(=O)c2c(N)scc12

Reference: ChEMBL document CHEMBL2057102, “Aminothienopyridazine inhibitors of tau aggregation: evaluation of structure-activity relationship leads to selection of candidates with desirable in vivo properties” (Bioorg Med Chem, 2012)
